GASC1 inh: inhibitors of GASC-1 (KDM4C) histone demethylase, primary screen, biochemical, single concentration HTS. Lysine-specific demethylase 4C (Homo sapiens), Q9H3R0. GST-KDM4C 2-372, H3K9me3 peptide, LANCE TR-FRET. inhibition, % at 12.5 µM. 96,000 compounds, 0.15% hits. AID 720574, 2013;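 active = mean replicate inhibition above about 25%, with at least 55% of replicates also reaching it, limit read from the data, passing the limit was not always enough; inconclusive = only one of those two conditions met; inactive = neither condition met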
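material = GST-tagged GASC-1 (JMJD2C) catalytic fragment, aa 2-372 | amount = enzyme final amount 10 nM | medium = HEPES buffer, pH 7.5, plus ascorbate | also added = H3K9me3 peptide substrate, Fe(II), 2-oxoglutarate | dosing = single dose | times = 30 min demethylation and 1 h detection at room temperature | detection = LANCE TR-FRET | read-out basis = Fall in 671/618 emission ratio as inhibition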
Pf Dd2 growth: P. falciparum Dd2 growth inhibitors, primary screen, SYBR Green fluorescence, single dose replicates. 72 h; active compounds read low. activity change, % at 10 µM. 94,000 compounds, 2.3% hits; in the data active = activity change below about -80%; inconclusive = no clear call, values can overlap the other calls
IDH1 R132H inh: inhibitors of IDH1 R132H reductase, primary screen, biochemical, plate reader, single point | 70,000 compounds, 0.18% hits | Isocitrate dehydrogenase [NADP] cytoplasmic (Homo sapiens), O75874 | diaphorase/resazurin fluorescence, 60 min | inhibition, % at 10 µM; in the data active = inhibition above about 34%; inconclusive = no clear call, values can overlap the other calls; inactive = below about 11%
Target sequence (O75874 whole entry R132H): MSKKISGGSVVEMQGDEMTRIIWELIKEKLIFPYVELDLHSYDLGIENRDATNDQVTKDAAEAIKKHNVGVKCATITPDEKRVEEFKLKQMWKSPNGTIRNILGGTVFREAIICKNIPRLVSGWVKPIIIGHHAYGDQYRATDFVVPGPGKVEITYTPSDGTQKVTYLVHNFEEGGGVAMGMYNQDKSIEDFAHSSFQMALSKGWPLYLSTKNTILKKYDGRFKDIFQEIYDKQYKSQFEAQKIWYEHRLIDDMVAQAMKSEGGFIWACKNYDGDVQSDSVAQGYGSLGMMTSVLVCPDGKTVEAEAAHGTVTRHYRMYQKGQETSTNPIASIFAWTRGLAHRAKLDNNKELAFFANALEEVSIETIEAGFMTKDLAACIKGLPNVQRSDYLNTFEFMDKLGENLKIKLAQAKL
T cruzi growth-1: T. cruzi intracellular proliferation inhibitors, primary screen, cell-based, beta-gal Tulahuen parasites, NIH3T3 host, luminescence; T. cruzi beta-gal in NIH3T3, GalScreen luminescence, 90 h; inhibition, % at 8.34 µM; 77,000 compounds, 5.9% hits;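 active = mean inhibition above about 93%, with at least 55% of replicates each passing it, limit read from the data, passing the limit was not always enough; inconclusive = only one of those two conditions holds; inactive = neither condition holds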
T cruzi growth-2: T. cruzi intracellular proliferation inhibitors, confirmation, cell-based, NIH3T3 host, beta-gal parasite, luminescence, cherry-pick; inhibition, % at 8.35 µM; shares compounds with T cruzi growth-1; T. cruzi beta-gal in NIH3T3, GalScreen luminescence, 90 h; 5,600 compounds, 72% hits;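 active = mean replicate inhibition above about 95% and at least 55% of replicates individually reaching it, limit read from the data; inconclusive = only one of the two criteria is met; inactive = neither criterion is met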
T cruzi growth-3: inhibitors of intracellular T. cruzi replication, confirmation, NIH3T3 host cells, beta-gal parasites, cherry-pick, set 2. shares compounds with T cruzi growth-1. T. cruzi beta-gal in NIH3T3, GalScreen luminescence, 90 h. inhibition, % at 2.09 µM. 5,600 compounds, 21% hits. AID 651740, 2012;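 active = mean inhibition above about 95%, with at least 55% of replicates also reaching it, limit read from the data; inconclusive = meets just one of the two conditions; inactive = meets neither condition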
3T3 cytotox: cytotoxicity in mouse NIH/3T3 fibroblasts, confirmation, cytotoxicity control for T. cruzi proliferation inhibitor project, cell-based, cherry-pick, single point; shares compounds with T cruzi growth-1; cytotoxicity (signal decrease), % at 8.35 µM; 5,600 compounds, 14% hits; NIH/3T3 viability, CellTiter-Glo ATP luminescence, 90 h;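 active = mean signal decrease across replicates above about 35% based on untreated-well scatter, with enough replicates individually passing, limit read from the data; inconclusive = no rule stated though some were filed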
NIH3T3 tox 2: NIH/3T3 fibroblast cytotoxicity, confirmation, cytotoxicity control, cell-based, cherry-pick, single point, set 2 | NIH/3T3 viability, CellTiter-Glo ATP luminescence, 90 h | AID 651744, 2012 | 5,600 compounds, 56% hits | shares compounds with T cruzi growth-1 | inhibition, % at 24.9 µM;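 active = mean loss of cell viability signal at or above a set limit, and enough replicates individually reaching it; inconclusive = meets only the mean limit or only the replicate share; inactive = meets neither condition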
A number is an active result. Sampled rows, rich in hits. Any-hit rate of the full collection: about 5.9%.

How did CN(C)C(=O)c1cccc(-c2ccc([C@H]3[C@@H](CO)N4CCCCN(C(=O)C5CCCC5)C[C@H]34)cc2)c1 do in these assays?
Pf Dd2 growth: inactive; T cruzi growth-1: 102.6; T cruzi growth-2: 98.2; T cruzi growth-3: inactive; 3T3 cytotox: inactive; NIH3T3 tox 2: inactive

How did CNC(=O)C[C@@H]1CC[C@@H]2[C@H](COc3ccc(NC(=O)c4ccc5c(c4)OCO5)cc3C(=O)N2C)O1 do in these assays?
GASC1 inh: inactive; Pf Dd2 growth: inactive; T cruzi growth-1: inactive

How did CO[C@@H]1CN(C)C(=O)c2cc(NC(=O)c3ccccc3F)ccc2OC[C@H](C)N(C(=O)c2ccccc2F)C[C@H]1C do in these assays?
GASC1 inh: inactive; Pf Dd2 growth: inactive; IDH1 R132H inh: inactive; T cruzi growth-1: inactive

How did COc1cccc(NC(=O)N(C)C[C@@H]2Oc3ncc(C#Cc4ccc(F)cc4)cc3C(=O)N([C@H](C)CO)C[C@H]2C)c1 do in these assays?
GASC1 inh: inactive; Pf Dd2 growth: inactive; IDH1 R132H inh: inactive; T cruzi growth-1: 117; T cruzi growth-2: 108; T cruzi growth-3: 102; 3T3 cytotox: inactive; NIH3T3 tox 2: inactive

Results for Cc1ccc(S(=O)(=O)NCC(=O)Nc2ccc(C(N)=O)cc2)cc1 ?
IDH1 R132H inh: inactive

Results for C[C@@H]1CN([C@H](C)CO)C(=O)c2c(c3ccccc3n2C)-c2ccccc2CO[C@@H]1CN(C)S(=O)(=O)c1cn(C)cn1 ?
GASC1 inh: inactive; Pf Dd2 growth: inactive; T cruzi growth-1: inactive

Results for C[C@@H]1CN([C@H](C)CO)C(=O)Cc2cc(N(C)C)ccc2O[C@H]1CN(C)Cc1ccc(C(F)(F)F)cc1 ?
GASC1 inh: inactive; Pf Dd2 growth: inactive; IDH1 R132H inh: inactive; T cruzi growth-1: 108.0; T cruzi growth-2: inactive; T cruzi growth-3: inactive; 3T3 cytotox: inactive; NIH3T3 tox 2: inactive

How did O=C(Cn1cc(C(=O)c2ccccc2F)c2ccccc21)Nc1cccc(C(F)(F)F)c1 do in these assays?
IDH1 R132H inh: inactive

How did CO[C@@H]1CN(C)C(=O)c2cc(NS(=O)(=O)c3cccc(F)c3)ccc2OC[C@@H](C)N(Cc2cc(F)ccc2F)C[C@H]1C do in these assays?
GASC1 inh: inactive; Pf Dd2 growth: inactive; IDH1 R132H inh: inactive; T cruzi growth-1: inconclusive; T cruzi growth-2: 103; T cruzi growth-3: inconclusive; 3T3 cytotox: inactive; NIH3T3 tox 2: inactive

How did C[C@@H]1CN([C@H](C)CO)C(=O)c2cc(NC(=O)Nc3ccc(C(F)(F)F)cc3)ccc2O[C@@H]1CN(C)S(=O)(=O)c1cccs1 do in these assays?
GASC1 inh: inactive; Pf Dd2 growth: inactive; IDH1 R132H inh: inactive; T cruzi growth-1: inconclusive; T cruzi growth-2: 108; T cruzi growth-3: inactive; 3T3 cytotox: inactive; NIH3T3 tox 2: 40

How did O=CNCCc1c[nH]c2ccccc12 do in these assays?
IDH1 R132H inh: inactive

Results for O=C(CCSc1nc2ccccc2s1)Nc1ccccc1Cl ?
IDH1 R132H inh: inactive

Results for C[C@H](CO)N1C[C@H](C)[C@H](CN(C)Cc2ccccc2)Oc2ccc(NC(=O)Nc3cccc4ccccc34)cc2CC1=O ?
GASC1 inh: inactive; Pf Dd2 growth: inactive; T cruzi growth-1: inactive

Compound activity: PubChem BioAssay, Broad Institute
